{"source": "ChEMBL document CHEMBL4689842", "about": "“EUbOPEN Chemogenomics Library wave 1” (2021)", "system": "HEK-293T", "assay": "Multiplex assay against HEK293T;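 on Population Tubulin-Different-Phenotype (%): share of the cells with healthy nuclei that show this phenotype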", "format": "toxicity, cell-based", "conditions": "human", "summary_of_the_method": "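Tubulin, mitochondrial-mass and membrane-permeability phenotypes are per cents of healthy-nucleus cells. Cells were gated by CellPathfinder machine learning into Hoechst high-intensity objects or normal cells, normal cells into healthy, pyknosed or fragmented nuclei, and pyknosed cells into mitotic or apoptotic. Before that, live cells stained at seeding with Hoechst33342, BioTracker Green Microtubule Cytoskeleton Dye, MitoTracker Red and Annexin V Alexa Fluor 680 were imaged on a CQ1 microscope at 37°C and 5% CO2 after compound addition.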", "key": {"[1]": {"conditions": "12 h, 1 µM, compound concentration 1 uM, replicate 1"}, "[2]": {"conditions": "12 h, 1 µM, compound concentration 1 uM, replicate 2"}, "[3]": {"conditions": "12 h, 10 µM, compound concentration 10 uM, replicate 1"}, "[4]": {"conditions": "12 h, 10 µM, compound concentration 10 uM, replicate 2"}, "[5]": {"conditions": "24 h, 1 µM, compound concentration 1 uM, replicate 1"}, "[6]": {"conditions": "24 h, 1 µM, compound concentration 1 uM, replicate 2"}, "[7]": {"conditions": "24 h, 10 µM, compound concentration 10 uM, replicate 1"}, "[8]": {"conditions": "24 h, 10 µM, compound concentration 10 uM, replicate 2"}}, "data": [{"smiles": "Cl.Cl.NC1(c2ccc(-c3nc4ccn5c(=O)[nH]nc5c4cc3-c3ccccc3)cc2)CCC1", "values": [{"measurement": "Population Apoptotic (%)", "setting": "[1]", "value": 25, "unit": "%"}, {"measurement": "Population Fragmented Nuclei (%)", "setting": "[1]", "value": 19, "unit": "%"}, {"measurement": "Population Healthy Nuclei (%)", "setting": "[1]", "value": 63, "unit": "%"}, {"measurement": "Population Hoechst High Intensity Objects (%)", "setting": "[1]", "value": 20, "unit": "%"}, {"measurement": "Population Membrane Permeable-Phenotype (%)", "setting": "[1]", "value": 13, "unit": "%"}, {"measurement": "Population Mitochondria Different-Phenotype (%)", "setting": "[1]", "value": 10, "unit": "%"}, {"measurement": "Population Mitotic Cells (%)", "setting": "[1]", "value": 74, "unit": "%"}, {"measurement": "Population Normal (%)", "setting": "[1]", "value": 79, "unit": "%"}, {"measurement": "Population Pyknosed Nuclei (%)", "setting": "[1]", "value": 17, "unit": "%"}, {"measurement": "Population Tubulin-Different-Phenotype (%)", "setting": "[1]", "value": 15, "unit": "%"}, {"measurement": "Total Cell Count", "setting": "[1]", "value": 657}, {"measurement": "Population Apoptotic (%)", "setting": "[2]", "value": 11, "unit": "%"}, {"measurement": "Population Fragmented Nuclei (%)", "setting": "[2]", "value": 8, "unit": "%"}, {"measurement": "Population Healthy Nuclei (%)", "setting": "[2]", "value": 85, "unit": "%"}, {"measurement": "Population Hoechst High Intensity Objects (%)", "setting": "[2]", "value": 5, "unit": "%"}, {"measurement": "Population Membrane Permeable-Phenotype (%)", "setting": "[2]", "value": 6, "unit": "%"}, {"measurement": "Population Mitochondria Different-Phenotype (%)", "setting": "[2]", "value": 20, "unit": "%"}, {"measurement": "Population Mitotic Cells (%)", "setting": "[2]", "value": 88, "unit": "%"}, {"measurement": "Population Normal (%)", "setting": "[2]", "value": 94, "unit": "%"}, {"measurement": "Population Pyknosed Nuclei (%)", "setting": "[2]", "value": 6, "unit": "%"}, {"measurement": "Population Tubulin-Different-Phenotype (%)", "setting": "[2]", "value": 34, "unit": "%"}, {"measurement": "Total Cell Count", "setting": "[2]", "value": 1341}, {"measurement": "Population Apoptotic (%)", "setting": "[3]", "value": 31, "unit": "%"}, {"measurement": "Population Fragmented Nuclei (%)", "setting": "[3]", "value": 27, "unit": "%"}, {"measurement": "Population Healthy Nuclei (%)", "setting": "[3]", "value": 30, "unit": "%"}, {"measurement": "Population Hoechst High Intensity Objects (%)", "setting": "[3]", "value": 56, "unit": "%"}, {"measurement": "Population Membrane Permeable-Phenotype (%)", "setting": "[3]", "value": 18, "unit": "%"}, {"measurement": "Population Mitochondria Different-Phenotype (%)", "setting": "[3]", "value": 27, "unit": "%"}, {"measurement": "Population Mitotic Cells (%)", "setting": "[3]", "value": 68, "unit": "%"}, {"measurement": "Population Normal (%)", "setting": "[3]", "value": 43, "unit": "%"}, {"measurement": "Population Pyknosed Nuclei (%)", "setting": "[3]", "value": 42, "unit": "%"}, {"measurement": "Population Tubulin-Different-Phenotype (%)", "setting": "[3]", "value": 43, "unit": "%"}, {"measurement": "Total Cell Count", "setting": "[3]", "value": 496}, {"measurement": "Population Apoptotic (%)", "setting": "[4]", "value": 14, "unit": "%"}, {"measurement": "Population Fragmented Nuclei (%)", "setting": "[4]", "value": 5, "unit": "%"}, {"measurement": "Population Healthy Nuclei (%)", "setting": "[4]", "value": 71, "unit": "%"}, {"measurement": "Population Hoechst High Intensity Objects (%)", "setting": "[4]", "value": 65, "unit": "%"}, {"measurement": "Population Membrane Permeable-Phenotype (%)", "setting": "[4]", "value": 23, "unit": "%"}, {"measurement": "Population Mitochondria Different-Phenotype (%)", "setting": "[4]", "value": 25, "unit": "%"}, {"measurement": "Population Mitotic Cells (%)", "setting": "[4]", "value": 85, "unit": "%"}, {"measurement": "Population Normal (%)", "setting": "[4]", "value": 34, "unit": "%"}, {"measurement": "Population Pyknosed Nuclei (%)", "setting": "[4]", "value": 22, "unit": "%"}, {"measurement": "Population Tubulin-Different-Phenotype (%)", "setting": "[4]", "value": 82, "unit": "%"}, {"measurement": "Total Cell Count", "setting": "[4]", "value": 798}, {"measurement": "Population Apoptotic (%)", "setting": "[5]", "value": 23, "unit": "%"}, {"measurement": "Population Fragmented Nuclei (%)", "setting": "[5]", "value": 20, "unit": "%"}, {"measurement": "Population Healthy Nuclei (%)", "setting": "[5]", "value": 68, "unit": "%"}, {"measurement": "Population Hoechst High Intensity Objects (%)", "setting": "[5]", "value": 17, "unit": "%"}, {"measurement": "Population Membrane Permeable-Phenotype (%)", "setting": "[5]", "value": 18, "unit": "%"}, {"measurement": "Population Mitochondria Different-Phenotype (%)", "setting": "[5]", "value": 8, "unit": "%"}, {"measurement": "Population Mitotic Cells (%)", "setting": "[5]", "value": 76, "unit": "%"}, {"measurement": "Population Normal (%)", "setting": "[5]", "value": 82, "unit": "%"}, {"measurement": "Population Pyknosed Nuclei (%)", "setting": "[5]", "value": 10, "unit": "%"}, {"measurement": "Population Tubulin-Different-Phenotype (%)", "setting": "[5]", "value": 38, "unit": "%"}, {"measurement": "Total Cell Count", "setting": "[5]", "value": 645}, {"measurement": "Population Apoptotic (%)", "setting": "[6]", "value": 8, "unit": "%"}, {"measurement": "Population Fragmented Nuclei (%)", "setting": "[6]", "value": 23, "unit": "%"}, {"measurement": "Population Healthy Nuclei (%)", "setting": "[6]", "value": 73, "unit": "%"}, {"measurement": "Population Hoechst High Intensity Objects (%)", "setting": "[6]", "value": 7, "unit": "%"}, {"measurement": "Population Membrane Permeable-Phenotype (%)", "setting": "[6]", "value": 14, "unit": "%"}, {"measurement": "Population Mitochondria Different-Phenotype (%)", "setting": "[6]", "value": 4, "unit": "%"}, {"measurement": "Population Mitotic Cells (%)", "setting": "[6]", "value": 91, "unit": "%"}, {"measurement": "Population Normal (%)", "setting": "[6]", "value": 92, "unit": "%"}, {"measurement": "Population Pyknosed Nuclei (%)", "setting": "[6]", "value": 3, "unit": "%"}, {"measurement": "Population Tubulin-Different-Phenotype (%)", "setting": "[6]", "value": 46, "unit": "%"}, {"measurement": "Total Cell Count", "setting": "[6]", "value": 2029}, {"measurement": "Population Apoptotic (%)", "setting": "[7]", "value": 41, "unit": "%"}, {"measurement": "Population Fragmented Nuclei (%)", "setting": "[7]", "value": 40, "unit": "%"}, {"measurement": "Population Healthy Nuclei (%)", "setting": "[7]", "value": 21, "unit": "%"}, {"measurement": "Population Hoechst High Intensity Objects (%)", "setting": "[7]", "value": 63, "unit": "%"}, {"measurement": "Population Membrane Permeable-Phenotype (%)", "setting": "[7]", "value": 23, "unit": "%"}, {"measurement": "Population Mitochondria Different-Phenotype (%)", "setting": "[7]", "value": 38, "unit": "%"}, {"measurement": "Population Mitotic Cells (%)", "setting": "[7]", "value": 58, "unit": "%"}, {"measurement": "Population Normal (%)", "setting": "[7]", "value": 36, "unit": "%"}, {"measurement": "Population Pyknosed Nuclei (%)", "setting": "[7]", "value": 38, "unit": "%"}, {"measurement": "Population Tubulin-Different-Phenotype (%)", "setting": "[7]", "value": 41, "unit": "%"}, {"measurement": "Total Cell Count", "setting": "[7]", "value": 436}, {"measurement": "Population Apoptotic (%)", "setting": "[8]", "value": 12, "unit": "%"}, {"measurement": "Population Fragmented Nuclei (%)", "setting": "[8]", "value": 7, "unit": "%"}, {"measurement": "Population Healthy Nuclei (%)", "setting": "[8]", "value": 53, "unit": "%"}, {"measurement": "Population Hoechst High Intensity Objects (%)", "setting": "[8]", "value": 69, "unit": "%"}, {"measurement": "Population Membrane Permeable-Phenotype (%)", "setting": "[8]", "value": 29, "unit": "%"}, {"measurement": "Population Mitochondria Different-Phenotype (%)", "setting": "[8]", "value": 20, "unit": "%"}, {"measurement": "Population Mitotic Cells (%)", "setting": "[8]", "value": 88, "unit": "%"}, {"measurement": "Population Normal (%)", "setting": "[8]", "value": 30, "unit": "%"}, {"measurement": "Population Pyknosed Nuclei (%)", "setting": "[8]", "value": 39, "unit": "%"}, {"measurement": "Population Tubulin-Different-Phenotype (%)", "setting": "[8]", "value": 92, "unit": "%"}, {"measurement": "Total Cell Count", "setting": "[8]", "value": 837}]}]}
